Here are results for 55 molecules from PubChem BioAssay AID1424 (The Scripps Research Institute Molecular Screening Center, 2008).

In all, about 220,000 compounds went through this assay and about 390 (0.18%) were called active. The sample as a whole holds a higher share of actives than the screen did. Values without a mark were called inactive.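 Rule for the calls: active = activation above its plate's cutoff, the mean activation of test wells on that plate plus 3 SD (cut at about 19% in these data); inactive = the rest.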

For the assay, the system named is transient receptor potential cation channel N1 (TRPN1/NompC), Danio rerio. Briefly: TRPN1 activation via calcium influx – cell-based, HEK293, calcium fluorescence, zebrafish, primary screen (AID 1424).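 Note: 0% = DMSO alone and 100% = 87 µM carbachol.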 The following applies: HEK293 zebrafish TRPN1-YFP, Fluo-8 calcium fluorescence; at 3 µM; active compounds read high; 100% = response to 87 µM carbachol. A digest of the protocol:
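System: zebrafish TRPN1-YFP in HEK293 cells / Dosing: 3 µM single point / Timing: dye loading 1 h at 37 °C, then 30 min room temperature / Signal: Fluo-8 calcium fluorescence, excitation 470-495 nm, emission 515-575 nm / Read-out basis: percent activation from peak over basal fluorescence ratio, control-normalized / Control set: high carbachol 87 µM, low DMSO alone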
Take `O=C(Cc1c(F)cccc1Cl)Nc1ncc([N+](=O)[O-])s1`: the activation is 18.3%.
To `C=C(C)CNC(=S)N/N=C/c1ccccc1OCC(=O)O` belongs 1.26%.
The result for `CCC(C(=O)Nc1ccc2c(c1)OCCO2)c1ccccc1` (stereo not given) reads -0.31%.
With `C=CCNC(=S)N1CCc2[nH]c3ccccc3c2C1`, the activation was 0.61%.
The result for `COC(=O)c1ccc(C(NC(=O)OCc2ccccc2)/C(C)=C/[C@@H](C)C(=O)NCc2ccc(OC)c(OC)c2)cc1` (stereo not given in full) reads -0.55%; that for `CN(C)c1ccc(/C=C2\NC(=S)N(Cc3ccccc3)C2=O)cc1`, 30.3% (active).
The result for `C/C(=N\NC(=O)CC(C)C)c1c(C(F)(F)F)[nH]n(-c2nc3ccccc3s2)c1=O` reads -0.3%; that for `CCn1c(CSc2ncccn2)nnc1SCC(=O)N1c2ccccc2CC1C` (stereo not given), -0.46%; that for `O=C(NC(=O)N1CCSCC1)c1c(Cl)cccc1Cl`, 2.1%.
The result for `COc1c(C)cc(C(=O)C2CCCN(S(=O)(=O)c3c(C)noc3C)C2)cc1C` (stereo not given) reads -0.64%; that for `O=C(COc1ccccc1)N1CCN=C1SCc1cccc(F)c1`, -0.02%.
As to `CC(C)n1c(NCc2c[nH]c3ccccc23)nc2ccccc21`, the activation was -0.19%.
`CC(C)CC(CC(C)C)=NNC(=O)c1ccc(CSc2nncn2C)cc1`: the activation was -0.24%.
As for `O=C(COC(=O)c1c2c(nc3ccccc13)/C(=C\c1cccs1)CCC2)Nc1ccccc1Cl`, the activation was -1.63%.
Turning to `CN(C)C=NC(=O)c1cccn1-c1ncc(C(F)(F)F)cc1Cl`, the activation is -0.1%.
The result for `CCN(CC)c1ccc2cc(C(=O)O)c(=O)oc2c1` reads 1.02%; that for `CCn1c(=S)[nH]c2sc3c(c2c1=O)CCCCC3`, 0.92%; that for `O=C(O)CCN(Cc1ccccc1)S(=O)(=O)c1c(Cl)cccc1Cl`, 0.3%.
`Cc1cccc(C)c1Nc1c(-c2ccccc2O)nc2ncccn12`: the activation was 1.43%.
`Oc1ccc2ccc3cccc[n+]3c2c1`: the activation was 33.7% (active).
To `O=C(NCCCn1ccnc1)C(=O)NCC1OCCN1S(=O)(=O)c1cc(F)ccc1F` (stereo not given) belongs 1%.
With `CC(=O)Nc1ccc(S(=O)(=O)NC2(C(F)(F)F)C(=O)Nc3c2c(=O)[nH]c(=O)n3Cc2ccccc2)cc1` (stereo not given), the activation is 2.33%.
To `COC(=O)c1ccc(NC(=O)c2ccccc2NS(=O)(=O)c2ccccc2)cc1` belongs 19.8% (active); to `CC(C)(C)c1cnnn1-c1ccc([N+](=O)[O-])cc1`, 1.54%.
In the case of `Cn1cc(S(=O)(=O)NC(c2ccccc2)c2ccccc2)c(=O)n(C)c1=O`, the activation was 1.45%.
Take `Cc1ccc2[nH]cc(CCNC(=O)c3ccc([N+](=O)[O-])cc3)c2c1`: the activation was -0.48%.
Turning to `COC(=O)c1cc(NC(=O)CN2CCN(C(C)=O)CC2)cc(C(=O)OC)c1`, the activation is 2.13%.
Regarding `COc1ccc(OCCCn2cccc2/C=C2/C(=N)N3OC(C)=CC3=NC2=O)cc1`, the activation is 1.04%.
Regarding `Cc1nc(S(=O)(=O)c2ccc(Br)cc2)nc2c1CCC2`, the activation is 0.17%.
`CCN(CC)c1ccc2cc(C(N)=O)/c(=N\NC(=O)c3ccncc3)oc2c1`: the activation is 31.1% (active).
Consider `CCCCCc1ccc(-c2ccc(OCC)cc2)nc1`, for which the activation was 1.46%.
The result for `O=C(c1snnc1-c1ccccc1)N1CCOCC1` reads -0.06%; that for `CCN(CC)C(=O)CC1(c2ccccc2OC)CCOC(C(C)C)C1` (stereo not given), -0.7%; that for `O=c1c(Cl)c(NCc2ccc(F)cc2Cl)cnn1C12CC3CC(CC(C3)C1)C2`, 0.56%.
In the case of `CC1=NN(Cc2ccccc2)C(=O)/C1=C/c1ccc(N(C)C)cc1`, the activation is -3.57%.
As to `N#C/C(=C/c1ccc(-c2ccccc2[N+](=O)[O-])o1)C(=O)NCCN1CCCCC1`, the activation is -2.16%.
With `Cc1cc(C)cc(OCC(=O)O/N=C(\N)Cc2ccc([N+](=O)[O-])cc2)c1`, the activation was -1.73%.
For the molecule `CCOc1cc(/C=C(\C#N)c2nc(-c3cccs3)c(NC(C)=O)s2)ccc1O`, the activation is 26.9% (active).
On to `CCOC(=O)/C(=N\Nc1ccccc1Cl)N(C)C1CCS(=O)(=O)C1` (stereo not given), for which the activation is -0.61%.
For `O=C(NN=C1CCC(=NNC(=O)c2cccnc2)CC1)c1cccnc1`, the activation was 1.24%.
`COc1ccc(OCc2n[nH]c(=S)n2N)cc1`: the activation is 0.96%.
To `COCCN(Cc1nc(-c2ccc(C(F)(F)F)cc2)no1)C(C)C` belongs 0.76%; to `CC(=O)c1c(C)[nH]c(=S)c(C#N)c1-c1ccc(F)cc1`, -0.66%; to `c1ccc2c(c1)OCCOCCOCCO2`, -2.17%.
As for `COc1ccc(C(=O)NC(=S)NNC(=O)c2c(-c3ccccc3)noc2C)cc1`, the activation is 44% (active).
Regarding `CC(NC(=O)COC(=O)c1cc(=O)[nH]c2ccccc12)c1ccccc1` (stereo not given), the activation was 2.26%.
As for `CC(=O)OC(C)C[N+](C)(C)C` (stereo not given), the activation is 51% (active).
To `COc1ccc(C(=O)N/N=c2\oc3ccccc3cc2C(N)=O)cc1` belongs 1.99%; to `Cn1ccs/c1=N\S(=O)(=O)c1ccc(C(C)(C)C)cc1`, 1.16%.
For `CC(C[N+](C)(C)C)OC(N)=O` (stereo not given), the activation is 0.21%.
As to `Cn1cnc(C(F)(F)F)c1-c1ccc([N+](=O)[O-])cc1`, the activation was -1.25%.
For the molecule `Cc1cc(N2CCN(c3ccc(F)cc3)CC2)n2ncnc2n1`, the activation was 1.97%.
The result for `COc1ccccc1CSc1ncc(-c2ccc([N+](=O)[O-])cc2)[nH]1` reads -2.17%; that for `COc1cc(NC(=O)c2ccccc2NS(=O)(=O)c2ccc(Cl)s2)cc(OC)c1`, 21% (active).
The result for `COC(=O)C1=NN(c2ccccc2)C2C(=O)N(c3ccccc3OC)C(=O)C12` (stereo not given) reads -0.87%.
